This is a sample that favours compounds with a hit; in the whole collection about 3.9% have one here.
CRFBP-R2 agonist: CRF-BP/CRF-R2 complex agonism; 0.46% of 350,000 active; HEK293 CRF-R2/CRF-BP, calcium dye fluorescence (FLIPR); percent of saturating CRF peptide response; activation, % at 13.2 µM;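 active = activation of at least 50%, plus an integration ratio under a set limit after plate pattern correction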
TMEM16A act: activates or potentiates the mouse TMEM16A chloride channel; HEK293 TMEM16A/YFP-H148Q/I152L, iodide quench fluorescence; stronger effect = lower value; 0.3% of 340,000 active; B-score at 10 µM; Q8BHY3;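 active = fluorescence-ratio B-score plate-corrected deviation score at least 3 library SD below zero, with starting fluorescence score within 5 deviations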;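 also: channel opened by trigger with iodide after compound preincubation; score built on the fluorescence ratio of max minus min over baseline; more negative score means more quench and so TMEM16A activation or potentiation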
ANO1 block: inhibitors of mouse TMEM16A calcium-activated chloride channel; normalized B-score (activity score, 25-100; higher = stronger inhibition) at 10 µM; AID 588511; 1.2% of 310,000 active; Q8BHY3; HEK293 TMEM16A/YFP iodide influx fluorescence, ionomycin;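 active = ratio plate-corrected score three or more library SD toward inhibition, starting fluorescence score within five deviations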;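 also: score derived from kinetic fluorescence span divided by baseline fluorescence per well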
TAAR1 agonist: human TAAR1 agonism; activation, % at 3 µM; CHO RD-HGA16 TAAR1, Fluo-8 calcium fluorescence; vehicle wells 0%, saturating PEA agonist 100%; 0.99% of 360,000 active; Q96RJ0;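 active = activation above the mean activation of all test compounds in the run plus 3 SD, cut at about 38% in these data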
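Assay system: CHO-derived RD-HGA16 cells with stable Gα16 and human TAAR1; timing: 17-24 h seeding, 75 min 37 °C dye, 30 min RT; read-out: % activation from peak over basal fluorescence ratio, DMSO-to-PEA scaled; measured by: kinetic Fluo-8 calcium fluorescence; benchmarks: low control DMSO, high control PEA (EC100); doses: 3 µM single concentration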
TAAR1 antag: human TAAR1 antagonism; CHO RD-HGA16 TAAR1, Fluo-8 calcium fluorescence, antagonist; Q96RJ0; 1.5% of 360,000 active; inhibition, % at 3 µM;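 active = inhibition above a per-plate cutoff, the mean inhibition of test compounds on that plate plus 3 SD, cut at about 49% in these data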
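Test system: CHO RD-HGA16 cells bearing hTAAR1 | Reagent: β-PEA, EC80 | Compound dosing: 3 µM, single point | Schedule: Dye loading 75 min at 37 °C, then 30 min room temperature | Signal: Calcium fluorescence with Fluo-8 | Evaluation: Percent inhibition of PEA-evoked calcium signal, max/basal emission ratio | Control set: DMSO-only wells and EC80 β-PEA-stimulated wells | Repeats: Singlicate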
CRFR2-BP antag: blocks CRF-induced signaling of the CRF-BP/CRF-R2 complex; 0.59% of 350,000 active; inhibition, % at 11.8 µM; AID 588475; HEK293 CRF-R2/CRF-BP, CRF-induced calcium fluorescence;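 active = inhibition of the ligand-induced calcium signal above about 50% at the single tested concentration, limit read from the data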
Each line names hits and unclear results; the compound was inactive in the other large screens.

Cc1n[nH]c(=S)n(/N=C/c2cccs2)c1=O	CRFR2-BP antag 115
Cc1cccc(NC(=O)c2cc(-c3ccc(C)s3)nc3ccccc23)n1	TAAR1 antag 51
O=C(COc1ccccc1Cl)NCCCNC(=O)c1cccnc1	none
COc1ccc(-n2c(=O)c(CCC(=O)N3CCN(c4cccc(OC)c4)CC3)nc3ccccc32)cc1	none (no result: TMEM16A act, ANO1 block)
CCC1CCCCN1S(=O)(=O)c1ccc(S(=O)(=O)N(Cc2cccs2)C2CC2)cc1 (configuration not stated)	TMEM16A act -16.1
CCOC(=O)Cc1csc(SCC(=O)Nc2cc(Cl)ccc2Oc2ccccc2)n1	TAAR1 antag 87.5
COc1ccc(-c2cc3ccc(OCC(N)=O)cc3oc2=O)cc1OC	ANO1 block 25
CC(=O)N1CCc2ccc(S(=O)(=O)N3CCN(C)CC3)cc21	CRFBP-R2 agonist 203
Cc1ccc(SCC(=O)OCC(=O)N(C)CC(=O)Nc2ccc(F)cc2)cc1C	TAAR1 agonist 113
O=C(COc1ccc(Cl)cc1Br)NC(=O)NC1CCCC1	none (no result: ANO1 block)
CN1CCN(C(=O)c2ccc3c(c2)N(C)C(=O)/C(=C/c2cccc(Cl)c2)S3)CC1	none
O=c1cc(O)c2ccc(O)cc2o1	none
COC(=O)c1scc2c(=O)cc(C(F)(F)F)[nH]c12	CRFBP-R2 agonist 62.7
Cc1ccc(-c2nc(N)c3c(-c4ccc(C)cc4)nn(C(C)(C)C)c3n2)cc1	ANO1 block 100
O=C(CC1(CC2=NS(=O)(=O)c3ccccc3N2)CCCC1)NCCc1ccccc1	TAAR1 antag 59
N#CCCn1nc(-c2ccccc2)cc1Nc1ccccc1NC(=O)C(F)(F)F	none
CN(C)C(=O)c1ccc(Nc2ncnc3sc4c(c23)CCCCC4)cc1	none
CCOC(=O)c1c(C)[nH]c(C(=O)COC(=O)[C@H](C)N2C(=O)C3CCCCC3C2=O)c1C (some centres not stated)	TAAR1 antag 56 (no result: ANO1 block)
O=C(CNc1cccc(S(=O)(=O)N2CCCC2)c1)Nc1ccc(C(F)(F)F)cc1	none
COc1ccc(CN2C[C@@H](CO)O[C@@H](n3cnc4c(N5CCN(CCO)CC5)ncnc43)C2)cc1	none (no result: CRFBP-R2 agonist, TMEM16A act, ANO1 block, CRFR2-BP antag)
COc1cc(CNCCc2ccccc2)ccc1OCC(=O)NC(C)(C)C	TAAR1 agonist 67
O=c1c2cc(Cl)ccc2nc(-c2ccc(Cl)c(Cl)c2)n1O	CRFBP-R2 agonist 135, ANO1 block 100
COc1ccc(CNC(=O)CN(C)S(=O)(=O)c2ccc(Cl)cc2)cc1	none
Cc1cccc(-c2nnc(NC(=O)c3ccc(Cl)cc3)o2)c1	CRFBP-R2 agonist 108.5
COc1ccc(NC(=O)c2cccc3c(-c4cnn(C)c4)coc23)cc1	none (no result: CRFBP-R2 agonist, TMEM16A act, ANO1 block, CRFR2-BP antag)
Cc1cccc(C(=O)Nc2cccc3c2CCCC3)c1	none
O=C(Nc1ncc([N+](=O)[O-])s1)c1cccc([N+](=O)[O-])c1	CRFBP-R2 agonist 66, TMEM16A act -4.6, ANO1 block 100, CRFR2-BP antag 70
CC(=O)Nc1ccc(Nc2nc3ccccc3nc2NS(=O)(=O)c2ccc(Cl)c([N+](=O)[O-])c2)cc1	CRFR2-BP antag 64.6 (no result: ANO1 block)
CC(NS(=O)(=O)OCC(Cl)(Cl)Cl)c1ccc(C(C)(C)C)cc1 (configuration not stated)	TAAR1 antag 52
CCCCn1c(N)c(N(CCC(C)C)C(=O)Cc2ccc(S(=O)(=O)N3CCOCC3)s2)c(=O)[nH]c1=O	CRFR2-BP antag 100

Screening data deposited in PubChem by several laboratories.
